In ChEMBL document CHEMBL1150058, “Gigantetronenin and gigantrionenin: novel cytotoxic acetogenins from Goniothalamus giganteus” (J Nat Prod, 1992):
Values after ≈ are worked out from the molar mass of the structure shown.

Legend:
MCF7 = experiment: Cytotoxicity against human MCF7 cells; type: functional; conditions: read-out: ED50 (the source's name)
How it was run: (§1)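 Cultured human tumour lines (A-549 lung carcinoma, MCF-7 breast carcinoma, HT-29 colon adenocarcinoma) were tested at the Purdue Cell Culture Laboratory by standard protocols, with adriamycin as positive control.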

HT-29 = experiment: Cytotoxicity against human HT-29 cells; type: functional; conditions: read-out: ED50 (the source's name); how it was run: as §1
A549 = experiment: Cytotoxicity against human A549 cells; type: functional; conditions: for EC50: Homo sapiens, A549, read-out: ED50 (the source's name); how it was run: as §1
[1] = Toxicity in brine shrimp; type: organism-based; conditions: artemia, in vivo

Compound | EC50 (MCF7) | EC50 (HT-29) | EC50 (A549) | LC50 [1] | ED50 (A549)
CCCCCCCCCCCC/C=C\CC[C@@H](OC(C)=O)[C@@H](CC[C@H](OC(C)=O)[C@@H]1CC[C@@H](CCCCCCCC2=CC(C)OC2=O)O1)OC(C)=O (stereo not given in full) | 24.9 µg/mL (≈ 33.9 µM) | 0.0667 µg/mL (≈ 0.091 µM) | 0.359 µg/mL (≈ 0.49 µM) | – | –
CCCCCCCCCCCC[C@@H](OC(C)=O)[C@H]1CC[C@H]([C@@H](CCCCCC[C@H](CCCCC[C@H](CC2=C[C@H](C)OC2=O)OC(C)=O)OC(C)=O)OC(C)=O)O1 | 90.4 µg/mL (≈ 114 µM) | 14.9 µg/mL (≈ 18.7 µM) | 0.17 µg/mL (≈ 0.214 µM) | – | –
CCCCCCCCCCCC/C=C\CC[C@@H](OC(C)=O)[C@@H](CC[C@H](OC(C)=O)[C@@H]1CC[C@@H](CCCCCC(CC2=CC(C)OC2=O)OC(C)=O)O1)OC(C)=O (stereo not given in full) | 5.97 µg/mL (≈ 7.55 µM) | 1.6 µg/mL (≈ 2.02 µM) | 0.96 µg/mL (≈ 1.21 µM) | – | –
CCCCCCCCCCCC[C@H](O)[C@@H]1CC[C@@H]([C@@H](O)CCCCCCC(O)CCCCC[C@@H](O)CC2=C[C@H](C)OC2=O)O1 (stereo not given in full) [ANNOMONTACIN] | – | – | – | 12.5 µg/mL (≈ 20 µM) | –
COc1cccc2c1C(=O)c1c(O)c3c(c(O)c1C2=O)C[C@@](O)(C(=O)CO)C[C@@H]3O[C@H]1C[C@H](N)[C@H](O)[C@H](C)O1 [DOXORUBICIN] | 0.0108 µg/mL (≈ 0.0199 µM) | 0.00483 µg/mL (≈ 0.00889 µM) | – | 8 µg/mL (≈ 14.7 µM) | 2.37 ×10⁻⁴ ug/ml
CCCCCCCCCCCCCCC(O)C(O)CC[C@H](O)[C@H]1CC[C@H](CCCCC[C@@H](O)CC2=C[C@H](C)OC2=O)O1 (stereo not given in full) [GIGANTETRONENIN] | – | – | 0.00471 µg/mL (≈ 0.00789 µM) | 9.4 µg/mL (≈ 15.7 µM) | –
CCCCCCCCCCCC/C=C\CC[C@@H](O)[C@H](O)CC[C@H](O)[C@@H]1CC[C@@H](CCCCCCCC2=C[C@H](C)OC2=O)O1 [GIGANTRIONENIN] | 8.06 µg/mL (≈ 13.3 µM) | 0.00292 µg/mL (≈ 0.00481 µM) | 0.00394 µg/mL (≈ 0.00649 µM) | 13.9 µg/mL (≈ 22.9 µM) | –
